Data as given in ChEMBL document CHEMBL4765495, “Semisynthesis and Biological Evaluation of Platencin Thioether Derivatives: Dual FabF and FabH Inhibitors against MRSA” (ACS Med Chem Lett, 2021).
In brackets after ≈: the same amount, converted by molar mass. Activity calls are given as the source filed them. The calls are words filed in the database; no cut-off is given here.

Columns and labels:
Staphylococcus aureus [1] = test: Antibacterial activity against Staphylococcus aureus ATCC 29213 assessed as inhibition of bacterial growth measured after 16 hrs by agar plate dilution method; assay type: functional
Method in brief: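 MIC determined by plate dilution against the reference strain; values from at least two independent experiments.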

Staphylococcus aureus [2] = test: Antibacterial activity against methicillin sensitive Staphylococcus aureus assessed as inhibition of bacterial growth measured after 16 hrs by agar plate dilution method; assay type: functional
Method in brief: (§1)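 Clinical MSSA and MRSA strains isolated from local hospitals; MIC determined by plate dilution; data from at least two independent experiments.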

Staphylococcus aureus [3] = test: Antibacterial activity against methicillin resistant Staphylococcus aureus assessed as inhibition of bacterial growth measured after 16 hrs by agar plate dilution method; assay type: functional; method in brief: as §1
[4] = target: T1, 3-oxoacyl-[acyl-carrier-protein] synthase 2 (Staphylococcus aureus) (UniProt Q5TKS0); test: Binding affinity to His6-tagged Staphylococcus aureus FabF expressed in Escherichia coli BL21 (DE3) assessed as decrease in melting temperature at 10 uM by SYPRO orange based differential scanning fluorimetry
T1 sequence (whole entry): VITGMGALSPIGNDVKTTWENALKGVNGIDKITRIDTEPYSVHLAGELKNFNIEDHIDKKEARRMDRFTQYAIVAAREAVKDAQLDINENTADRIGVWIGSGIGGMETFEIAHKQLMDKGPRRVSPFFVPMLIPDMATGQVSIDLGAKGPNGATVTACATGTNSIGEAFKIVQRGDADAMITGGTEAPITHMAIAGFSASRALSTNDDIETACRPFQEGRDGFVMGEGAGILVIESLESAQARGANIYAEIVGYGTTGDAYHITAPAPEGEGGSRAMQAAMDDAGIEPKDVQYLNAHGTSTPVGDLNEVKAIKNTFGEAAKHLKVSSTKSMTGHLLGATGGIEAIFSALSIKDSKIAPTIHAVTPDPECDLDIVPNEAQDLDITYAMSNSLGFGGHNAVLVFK
Method in brief: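 S. aureus FabF melting curves were measured by DSF in 20 mM HEPES, 180 mM NaCl, pH 7.5, a buffer selected by screening seven buffers. ΔTm was derived from the melting-temperature shift caused by ligand; n = 4.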

Escherichia coli [5] = test: Binding affinity to His6-tagged Escherichia coli FabH expressed in Escherichia coli BL21 (DE3) assessed as decrease in melting temperature at 10 uM by SYPRO orange based differential scanning fluorimetry
Method in brief: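 Purified E. coli FabH melting curves were recorded with and without ligand by thermal-shift fluorometry in 1.0 M Tris-HCl, pH 6.8, a buffer chosen from seven screened. ΔTm was taken from the Tm shift; n = 4.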

Enterococcus faecalis = test: Antibacterial activity against Enterococcus faecalis ATCC 29212 assessed as inhibition of bacterial growth measured after 16 hrs by agar plate dilution method; assay type: functional
Staphylococcus aureus [6] = test: Inhibition of Staphylococcus aureus FabH A81V/A111T mutant assessed as bacterial growth inhibition measured after 18 hrs by resazurin dye based broth dilution assay
Method in brief: (§2)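 S. aureus strains carrying point mutations in the FabH active site; MIC determined by broth dilution; data from at least two independent experiments.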

Staphylococcus aureus [7] = test: Inhibition of Staphylococcus aureus FabH A81V mutant assessed as bacterial growth inhibition measured after 18 hrs by resazurin dye based broth dilution assay; method in brief: as §2
Staphylococcus aureus [8] = test: Antibacterial activity against methicillin resistant Staphylococcus aureus assessed as inhibition of bacterial growth measured after 18 hrs in presence of 10% human serum by resazurin dye based broth dilution assay; assay type: functional
Escherichia coli [9] = test: Antibacterial activity against Escherichia coli harboring delta tolC mutant assessed as inhibition of bacterial growth measured after 16 hrs by agar plate dilution method; assay type: functional
Staphylococcus aureus [10] = test: Antibacterial activity against methicillin resistant Staphylococcus aureus infected in C57BL/6J mouse model of peritonitis assessed as mouse survival at 10 mg/kg, ip administered at 1 and 5 hrs post infection; assay type: functional, organism-based
Method in brief: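 Female C57BL/6J mice infected intraperitoneally with 1.5–2.0 × 10^7 CFU MRSA in 5% w/v hog gastric mucin; n = 5 per group; intraperitoneal treatment at 10 mg/kg at 1 and 5 h post-infection; vancomycin 10 mg/kg as control; survival and kidney bacterial load recorded.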

[11] = Binding affinity to His6-tagged Escherichia coli FabF C163Q mutant expressed in Escherichia coli BL21 (DE3) assessed as binding constant measured after 200 sec by isothermal titration calorimetry
Method in brief: (§3)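 Ligands were dissolved in PBS (10 mM, pH 7.4) and titrated into E. coli FabF(C163Q) in the same buffer. Protein was at 12 or 14 μM and ligand at 250 μM. Thermodynamic parameters (ΔH, ΔS, ΔG, Kd, n) were calculated from the heat of binding. Runs were done at least three times; one representative run was used.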

Escherichia coli [12] = test: Binding affinity to His6-tagged Escherichia coli FabF C163Q mutant expressed in Escherichia coli BL21 (DE3) assessed as stoichiometry ratio measured after 200 sec by isothermal titration calorimetry; method in brief: as §3
Escherichia coli [13] = test: Binding affinity to His6-tagged Escherichia coli FabF C163Q mutant expressed in Escherichia coli BL21 (DE3) assessed as change in enthalpy measured after 200 sec by isothermal titration calorimetry; method in brief: as §3
Escherichia coli [14] = test: Binding affinity to His6-tagged Escherichia coli FabF C163Q mutant expressed in Escherichia coli BL21 (DE3) assessed as change in entropy measured after 200 sec by isothermal titration calorimetry; method in brief: as §3
Escherichia coli [15] = test: Binding affinity to His6-tagged Escherichia coli FabF C163Q mutant expressed in Escherichia coli BL21 (DE3) assessed Gibbs free energy change measured after 200 sec by isothermal titration calorimetry; method in brief: as §3
Staphylococcus aureus [16] = test: Antibacterial activity against methicillin resistant Staphylococcus aureus infected in C57BL/6J mouse model of peritonitis assessed as mouse survival when infected with 2.5x10^7 CFU bacteria at 10 mg/kg, ip administered at 1 and 5 hrs post infection; assay type: functional, organism-based
Method in brief: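 Female C57BL/6J mice given a higher intraperitoneal MRSA inoculum of 2.5 × 10^7 CFU; intraperitoneal treatment at 1 and 5 h post-infection; survival recorded.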

Row | Structure (SMILES) | MIC (Staphylococcus aureus [1]) [µg/mL] | MIC (Staphylococcus aureus [2]) [µg/mL] | MIC (Staphylococcus aureus [3]) [µg/mL] | Activity [4] | Activity (Escherichia coli [5]) | MIC (Enterococcus faecalis) [µg/mL] | MIC (Staphylococcus aureus [6]) [µg/mL] | MIC (Staphylococcus aureus [7]) [µg/mL] | MIC (Staphylococcus aureus [8]) [µg/mL] | MIC (Escherichia coli [9]) [µg/mL] | Activity (Staphylococcus aureus [10]) | Kd [11] [nM] | Ratio (Escherichia coli [12]) | deltaH (Escherichia coli [13]) [kcal/mol] | -TdeltaS (Escherichia coli [14]) [kcal/mol] | deltaG (Escherichia coli [15]) [kcal/mol] | Activity (Staphylococcus aureus [16])
1 | C=C1C[C@]23C=C(Sc4ccccn4)C(=O)[C@@](C)(CCC(=O)Nc4c(O)ccc(C(=O)O)c4O)[C@@H]2CC1CC3 (single isomer, unassigned) | 4 (≈ 7.48 µM) | 2 (≈ 3.74 µM) | 2 (≈ 3.74 µM) | Active | Active | – | – | – | – | – | – | – | – | – | – | – | –
2 | C=C1C[C@]23C=C(Sc4ccc(Br)cc4)C(=O)[C@@](C)(CCC(=O)Nc4c(O)ccc(C(=O)O)c4O)[C@@H]2CC1CC3 (single isomer, unassigned) | 4 (≈ 6.53 µM) | 1 (≈ 1.63 µM) | 1 (≈ 1.63 µM) | Active | Active | 2 (≈ 3.27 µM) | 4 (≈ 6.53 µM) | 8 (≈ 13.1 µM) | 16 | > 32 | – | – | – | – | – | – | –
3 | C=C1C[C@]23C=C(SC4CCCCC4)C(=O)[C@@](C)(CCC(=O)Nc4c(O)ccc(C(=O)O)c4O)[C@@H]2C[C@H]1CC3 | 2 (≈ 3.71 µM) | 2 (≈ 3.71 µM) | 2 (≈ 3.71 µM) | Active | Active | – | – | – | – | – | inactive | – | – | – | – | – | –
4 | C=C1C[C@]23C=C(SCCO)C(=O)[C@@](C)(CCC(=O)Nc4c(O)ccc(C(=O)O)c4O)[C@@H]2CC1CC3 (single isomer, unassigned) | 8 (≈ 15.9 µM) | 32 (≈ 63.8 µM) | > 32 | – | – | 2 (≈ 3.99 µM) | > 32 | > 32 | > 32 | > 32 | – | 223 | 1.17 | -1.09 | -7.72 | -8.8 | –
5 | C=C1C[C@]23C=C(SC(C)(C)C)C(=O)[C@@](C)(CCC(=O)Nc4c(O)ccc(C(=O)O)c4O)[C@@H]2CC1CC3 (single isomer, unassigned) | 16 (≈ 31.1 µM) | 8 (≈ 15.6 µM) | 8 (≈ 15.6 µM) | Active | Active | – | – | – | – | – | – | – | – | – | – | – | –
6 | C=C1C[C@]23C=C(SCc4ccccc4)C(=O)[C@@](C)(CCC(=O)Nc4c(O)ccc(C(=O)O)c4O)[C@@H]2CC1CC3 (single isomer, unassigned) | 2 (≈ 3.65 µM) | 1 (≈ 1.83 µM) | 1 (≈ 1.83 µM) | Active | Active | 2 (≈ 3.65 µM) | 4 (≈ 7.3 µM) | 8 (≈ 14.6 µM) | 16 | > 32 | – | – | – | – | – | – | inactive
7 | C=C1C[C@]23C=C(Sc4ccc(I)cc4)C(=O)[C@@](C)(CCC(=O)Nc4c(O)ccc(C(=O)O)c4O)[C@@H]2CC1CC3 (single isomer, unassigned) | 8 (≈ 12.1 µM) | 4 (≈ 6.06 µM) | 4 (≈ 6.06 µM) | Active | Active | – | – | – | – | – | – | – | – | – | – | – | –
8 | C[C@]12C[C@@]34C=CC(=O)[C@@](C)(CCC(=O)Nc5c(O)ccc(C(=O)O)c5O)[C@@H]3[C@H](C[C@@H]1C4)O2 | 1 (≈ 2.27 µM) | 0.5 (≈ 1.13 µM) | 1 (≈ 2.27 µM) | – | – | 2 (≈ 4.53 µM) | > 32 | > 32 | 2 | 32 (≈ 72.5 µM) | – | 17.3 | 1.16 | -2.06 | -7.95 | -10 | –
9 | C=C1C[C@]23C=C(Sc4ccccc4C)C(=O)[C@@](C)(CCC(=O)Nc4c(O)ccc(C(=O)O)c4O)[C@@H]2CC1CC3 (single isomer, unassigned) | 1 (≈ 1.83 µM) | 1 (≈ 1.83 µM) | 1 (≈ 1.83 µM) | Active | Active | 2 (≈ 3.65 µM) | 4 (≈ 7.3 µM) | 4 (≈ 7.3 µM) | 32 | > 32 | – | – | – | – | – | – | –
